According to ChEMBL document CHEMBL2016550, “Synthesis and structure-activity relationships of 1,2,4-triazolo[1,5-a]pyrimidin-7(3H)-ones as novel series of potent β isoform selective phosphatidylinositol 3-kinase inhibitors” (Bioorg Med Chem Lett, 2012):

What was measured:
[1] = target: Phosphatidylinositol 4,5-bisphosphate 3-kinase catalytic subunit alpha isoform (Homo sapiens, UniProt P42336); assay: Inhibition of PI3Kalpha by continuous read time resolved fluorescence resonance energy transfer displacement assay
Phosphatidylinositol 4,5-bisphosphate 3-kinase catalytic subunit alpha isoform, sequence (P42336 whole entry, canonical isoform): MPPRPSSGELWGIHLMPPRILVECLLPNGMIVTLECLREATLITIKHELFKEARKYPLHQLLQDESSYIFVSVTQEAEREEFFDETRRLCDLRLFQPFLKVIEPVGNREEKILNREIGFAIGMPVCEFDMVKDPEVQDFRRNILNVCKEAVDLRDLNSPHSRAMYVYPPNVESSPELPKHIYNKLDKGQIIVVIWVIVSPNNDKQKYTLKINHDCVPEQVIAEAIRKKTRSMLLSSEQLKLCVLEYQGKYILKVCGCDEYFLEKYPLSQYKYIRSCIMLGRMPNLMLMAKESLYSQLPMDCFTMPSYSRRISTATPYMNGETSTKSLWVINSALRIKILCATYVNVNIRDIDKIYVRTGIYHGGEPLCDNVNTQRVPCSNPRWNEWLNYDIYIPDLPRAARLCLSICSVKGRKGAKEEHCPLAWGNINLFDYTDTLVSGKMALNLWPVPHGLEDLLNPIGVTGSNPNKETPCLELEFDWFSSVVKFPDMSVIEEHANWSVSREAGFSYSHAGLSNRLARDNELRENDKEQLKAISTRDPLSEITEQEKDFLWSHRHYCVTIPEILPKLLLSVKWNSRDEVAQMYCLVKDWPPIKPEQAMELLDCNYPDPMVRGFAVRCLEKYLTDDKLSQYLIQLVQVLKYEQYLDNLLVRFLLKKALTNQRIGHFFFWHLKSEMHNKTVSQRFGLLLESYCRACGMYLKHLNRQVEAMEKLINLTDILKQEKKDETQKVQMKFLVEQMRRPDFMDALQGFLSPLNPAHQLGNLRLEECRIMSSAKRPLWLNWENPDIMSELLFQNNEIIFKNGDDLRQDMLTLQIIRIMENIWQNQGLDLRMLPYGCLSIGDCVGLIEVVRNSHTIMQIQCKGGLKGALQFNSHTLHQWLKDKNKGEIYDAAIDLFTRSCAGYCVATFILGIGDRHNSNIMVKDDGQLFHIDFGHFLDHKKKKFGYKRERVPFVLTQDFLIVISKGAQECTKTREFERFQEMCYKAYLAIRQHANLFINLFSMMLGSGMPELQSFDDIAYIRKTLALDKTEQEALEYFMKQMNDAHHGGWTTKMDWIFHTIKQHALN

[2] = target: T1, Phosphatidylinositol 4,5-bisphosphate 3-kinase catalytic subunit beta isoform (Homo sapiens, UniProt P42338); assay: Inhibition of PI3Kbeta by continuous read time resolved fluorescence resonance energy transfer displacement assay
T1 sequence (P42338 whole entry, canonical isoform): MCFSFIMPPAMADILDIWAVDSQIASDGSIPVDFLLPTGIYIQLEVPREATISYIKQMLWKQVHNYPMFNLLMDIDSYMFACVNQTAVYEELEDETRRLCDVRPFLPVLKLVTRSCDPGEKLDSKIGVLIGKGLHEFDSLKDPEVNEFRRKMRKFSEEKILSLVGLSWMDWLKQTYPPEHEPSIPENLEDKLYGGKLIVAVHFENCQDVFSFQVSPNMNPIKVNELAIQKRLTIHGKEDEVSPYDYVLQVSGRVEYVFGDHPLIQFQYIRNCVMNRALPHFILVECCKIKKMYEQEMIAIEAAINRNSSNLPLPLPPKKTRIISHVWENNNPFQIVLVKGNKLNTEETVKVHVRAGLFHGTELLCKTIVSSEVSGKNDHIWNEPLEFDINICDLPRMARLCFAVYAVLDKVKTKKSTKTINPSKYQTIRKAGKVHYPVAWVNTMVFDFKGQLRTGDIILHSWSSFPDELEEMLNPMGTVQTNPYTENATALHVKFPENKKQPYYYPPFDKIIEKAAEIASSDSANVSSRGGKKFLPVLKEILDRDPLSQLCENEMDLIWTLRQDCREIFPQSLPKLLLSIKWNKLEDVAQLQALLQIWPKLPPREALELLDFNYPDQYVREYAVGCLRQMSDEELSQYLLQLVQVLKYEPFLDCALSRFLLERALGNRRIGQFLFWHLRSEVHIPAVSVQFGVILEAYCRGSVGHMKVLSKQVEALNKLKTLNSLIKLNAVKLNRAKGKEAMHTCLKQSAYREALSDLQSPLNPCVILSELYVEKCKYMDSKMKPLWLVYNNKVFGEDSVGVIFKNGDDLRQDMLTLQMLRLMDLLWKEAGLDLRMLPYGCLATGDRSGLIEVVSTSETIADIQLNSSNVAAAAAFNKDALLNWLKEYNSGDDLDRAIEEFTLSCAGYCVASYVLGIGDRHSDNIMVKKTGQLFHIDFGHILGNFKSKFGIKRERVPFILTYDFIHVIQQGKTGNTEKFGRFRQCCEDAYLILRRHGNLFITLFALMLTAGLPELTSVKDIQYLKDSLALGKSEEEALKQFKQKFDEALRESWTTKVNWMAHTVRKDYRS

[3] = target: Phosphatidylinositol 4,5-bisphosphate 3-kinase catalytic subunit gamma isoform (Homo sapiens, UniProt P48736); assay: Inhibition of PI3Kgamma by continuous read time resolved fluorescence resonance energy transfer displacement assay
Phosphatidylinositol 4,5-bisphosphate 3-kinase catalytic subunit gamma isoform, sequence (P48736 whole entry, canonical isoform): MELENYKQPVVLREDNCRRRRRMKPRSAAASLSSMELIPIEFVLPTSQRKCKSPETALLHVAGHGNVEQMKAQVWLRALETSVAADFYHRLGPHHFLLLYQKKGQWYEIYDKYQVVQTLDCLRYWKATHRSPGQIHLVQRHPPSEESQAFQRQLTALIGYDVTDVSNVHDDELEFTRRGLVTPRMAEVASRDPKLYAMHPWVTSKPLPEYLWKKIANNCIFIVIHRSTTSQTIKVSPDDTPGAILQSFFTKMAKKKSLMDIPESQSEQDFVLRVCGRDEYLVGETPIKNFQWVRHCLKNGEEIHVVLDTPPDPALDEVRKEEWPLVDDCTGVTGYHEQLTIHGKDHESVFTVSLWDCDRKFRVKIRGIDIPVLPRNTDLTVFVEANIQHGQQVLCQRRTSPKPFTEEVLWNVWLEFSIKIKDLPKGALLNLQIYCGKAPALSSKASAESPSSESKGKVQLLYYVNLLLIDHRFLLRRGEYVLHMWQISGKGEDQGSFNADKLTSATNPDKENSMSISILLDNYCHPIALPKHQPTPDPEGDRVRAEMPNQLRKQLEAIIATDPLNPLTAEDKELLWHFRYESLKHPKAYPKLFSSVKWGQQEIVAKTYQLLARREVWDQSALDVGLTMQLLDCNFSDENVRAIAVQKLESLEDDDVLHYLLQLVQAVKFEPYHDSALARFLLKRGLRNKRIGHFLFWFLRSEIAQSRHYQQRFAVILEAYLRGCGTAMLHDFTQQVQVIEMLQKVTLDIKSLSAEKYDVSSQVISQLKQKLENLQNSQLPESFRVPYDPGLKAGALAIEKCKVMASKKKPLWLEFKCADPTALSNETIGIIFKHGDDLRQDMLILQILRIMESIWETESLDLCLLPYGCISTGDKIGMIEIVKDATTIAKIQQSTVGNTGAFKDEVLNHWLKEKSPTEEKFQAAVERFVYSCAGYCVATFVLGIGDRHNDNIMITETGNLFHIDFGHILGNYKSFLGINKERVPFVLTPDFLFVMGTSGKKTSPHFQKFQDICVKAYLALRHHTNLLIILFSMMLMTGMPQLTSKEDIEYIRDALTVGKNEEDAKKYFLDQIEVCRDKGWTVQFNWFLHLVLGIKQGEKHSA

[4] = target: T2, Phosphatidylinositol 4,5-bisphosphate 3-kinase catalytic subunit delta isoform (Homo sapiens, UniProt O00329); assay: Inhibition of PI3Kdelta by continuous read time resolved fluorescence resonance energy transfer displacement assay
T2 sequence (O00329 whole entry): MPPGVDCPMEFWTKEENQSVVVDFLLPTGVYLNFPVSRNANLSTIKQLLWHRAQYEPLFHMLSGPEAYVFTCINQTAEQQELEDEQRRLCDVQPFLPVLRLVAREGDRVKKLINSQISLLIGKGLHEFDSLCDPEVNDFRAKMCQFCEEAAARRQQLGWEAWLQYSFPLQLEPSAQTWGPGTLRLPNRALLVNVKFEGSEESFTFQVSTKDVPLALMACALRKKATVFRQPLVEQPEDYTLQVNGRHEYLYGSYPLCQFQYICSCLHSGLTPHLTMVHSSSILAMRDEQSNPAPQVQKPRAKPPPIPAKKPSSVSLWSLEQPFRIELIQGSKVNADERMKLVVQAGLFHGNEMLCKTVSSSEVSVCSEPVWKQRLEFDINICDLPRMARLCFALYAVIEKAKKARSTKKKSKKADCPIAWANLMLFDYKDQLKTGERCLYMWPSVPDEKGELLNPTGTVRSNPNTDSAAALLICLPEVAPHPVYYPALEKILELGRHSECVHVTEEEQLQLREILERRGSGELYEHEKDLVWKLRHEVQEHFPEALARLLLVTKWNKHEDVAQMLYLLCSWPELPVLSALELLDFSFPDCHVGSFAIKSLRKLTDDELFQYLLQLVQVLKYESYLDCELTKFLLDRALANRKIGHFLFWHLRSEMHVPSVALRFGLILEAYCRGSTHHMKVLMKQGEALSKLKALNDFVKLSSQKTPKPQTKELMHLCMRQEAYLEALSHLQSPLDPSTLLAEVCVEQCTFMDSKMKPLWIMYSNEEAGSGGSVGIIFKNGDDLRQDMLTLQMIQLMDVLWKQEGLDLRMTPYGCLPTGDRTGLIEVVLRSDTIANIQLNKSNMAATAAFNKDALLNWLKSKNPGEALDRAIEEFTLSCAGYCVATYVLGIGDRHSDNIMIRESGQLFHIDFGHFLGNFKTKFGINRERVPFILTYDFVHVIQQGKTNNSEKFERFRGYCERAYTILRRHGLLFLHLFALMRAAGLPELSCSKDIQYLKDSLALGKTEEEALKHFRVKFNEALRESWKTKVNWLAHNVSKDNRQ

[5] = Selectivity ratio of IC50 for PI3Kdelta to IC50 for PI3Kbeta
[6] = target: T1, Phosphatidylinositol 4,5-bisphosphate 3-kinase catalytic subunit beta isoform; assay: Inhibition of PI3K beta-mediated AKT phosphorylation at serine 473 in PTEN deficient human MDA-MB-468 cells after 30 mins; format: cell-based
Procedure, shortened: (§1)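 Breast cancer cells plated and held about 16–20 h, then exposed to compound for 30 min at 0.15% final DMSO. After a Tris wash, cells were lysed in buffer with protease and phosphatase inhibitors. Ser473-pAKT and total AKT were measured by MSD duplex immunoassay, normalised to total AKT (pAKT + AKT signal), and expressed as percent of DMSO control. IC50 from concentration-response fits; means of at least 2 experiments.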

MDA-MB-468 = assay: Cytotoxicity against PTEN deficient human MDA-MB-468 cells after 6 days by alamar blue assay; format: functional, cell-based
Procedure, shortened: (§2)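 Cells were grown anchorage-independently: a 0.6% agar/medium + 10% FBS bottom layer, cells in 0.3% agar/medium + 10% FBS, and medium + 10% FBS on top. After 16–20 h they were dosed (0.15% final DMSO) for 6 days, with a baseline plate read at dosing. Alamar Blue was added for 6 h and read as fluorescence (ex 530/em 590 nm). Signal from 0.3% Brij 35 background wells was subtracted, values were expressed as % of DMSO control, and fitted with a 4-parameter logistic.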

[7] = Clearance in rat at 0.25 mg/kg, iv; format: ADME, organism-based; set-up: dose 0.25 mg/kg, route intravenous; conditions: in vivo
Procedure, shortened: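 Rats given a single IV dose at 0.25 mg/kg, formulated in 1% DMSO with 20% Encapsin in saline. Clearance was calculated after IV administration. Reported values are means of at least 2 experiments.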

[8] = target: Serine/threonine-protein kinase mTOR (Homo sapiens, UniProt P42345); assay: Inhibition of mTOR
[9] = Inhibition of DNA-PK
[10] = target: T1, Phosphatidylinositol 4,5-bisphosphate 3-kinase catalytic subunit beta isoform; assay: Inhibition of PI3K beta-mediated AKT phosphorylation at serine 473 in PTEN wild type human HCC1954 cells; format: cell-based; procedure, shortened: as §1
HCC1954 = assay: Cytotoxicity against PTEN wild type human HCC1954 cells after 6 days by alamar blue assay; format: functional, cell-based; conditions: HCC1954, 144 h; procedure, shortened: as §2
[11] = Homo sapiens, MDA-MB-468, 144 h, read-out: EC50

Row | SMILES | IC50 [1] [µM] | IC50 [2] [µM] | IC50 [3] [µM] | IC50 [4] [µM] | Ratio IC50 [5] | IC50 [6] [µM] | EC50 (MDA-MB-468; mda-mb-468) | EC50 (MDA-MB-468; [11]) [µM] | clearance [7] [L/h/kg] | EC50 (MDA-MB-468; mda-mb-468, read-out: EC50) [µM] | IC50 [8] [µM] | IC50 [9] [µM] | IC50 [10] [µM] | EC50 (HCC1954) [µM]
1 | CSc1nn2c(=O)cc(N3CCOCC3)nc2n1Cc1cccc(C(F)(F)F)c1C | 0.32 | 0.0004 | 1.3 | 0.025 | 6 | 0.0051 | Not Active |  |  |  |  |  |  | 
2 | CSc1nn2c(=O)cc(-c3ccncc3)nc2n1Cc1cccc(Cl)c1Cl | 0.4 | 0.013 | 2 | 0.079 | 6 |  |  |  |  |  |  |  |  | 
3 | Cc1c(Cn2c(C)nn3c(=O)cc(N4CCOCC4)nc23)cccc1C(F)(F)F | 0.63 | 0.0006 | 0.79 | 0.02 | 6 | 0.0015 |  | 0.11 | 7.8 |  |  |  |  | 
4 | Cc1nn2c(=O)cc(N3CCOC(C)C3)nc2n1Cc1cccc(Cl)c1Cl (stereo in doubt; 6) [listing 1 of 2 here] | 2.5 | 0.025 | 7.9 | 0.5 |  |  |  |  |  |  |  |  |  | 
5 | O=c1cc(N2CCOCC2)nc2n(Cc3cccc(Cl)c3Cl)c(C3CC3)nn12 | 2.5 | 0.0025 | 2.5 | 0.13 | 52 | 0.02 |  | 0.26 |  |  |  |  |  | 
6 | CSc1nn2c(=O)cc(N3CCOC(C)C3)nc2n1Cc1cccc(C(F)(F)F)c1C (stereo not drawn) | 1.3 | 0.001 | 0.2 | 0.025 | 6 |  |  |  |  |  |  |  |  | 
7 | Cc1nn2c(=O)cc(N3CCOC(C)C3)nc2n1Cc1cccc(Cl)c1Cl (racemic) | 0.32 | 0.002 | 0.25 | 0.025 |  |  |  |  |  |  |  |  |  | 
8 | Cc1nn2c(=O)cc(N3CCOC(C)C3)nc2n1Cc1cccc(Cl)c1Cl (single isomer, unassigned; enantiomer 2) | 1 | 0.0013 | 0.5 | 0.04 |  | 0.0034 |  | 0.11 |  |  |  |  |  | 
9 | Cc1c(Cn2c(C)nn3c(=O)cc(N4CCOC(C)C4)nc23)cccc1C(F)(F)F (single isomer, unassigned; enantiomer 1) [listing 1 of 2 here] | 1.6 | 0.0031 | 0.79 | 0.063 |  | 0.0079 |  |  |  | 0.31 |  |  |  | 
10 | Cc1nn2c(=O)cc(N3CCOC(C)C3)nc2n1Cc1cccc(Cl)c1Cl (stereo in doubt; 6) [listing 2 of 2 here] |  |  |  |  | 20 |  |  |  |  |  |  |  |  | 
11 | Cc1c(Cn2c(C)nn3c(=O)nc(N4CCOCC4)cc23)cccc1C(F)(F)F |  | 0.002 |  |  |  | 0.092 |  | 0.21 | 4.98 |  |  |  |  | 
12 | Cc1c(Cn2c(C)cn3c(=O)cc(N4CCOCC4)nc23)cccc1C(F)(F)F |  | 0.0013 |  | 0.0079 |  |  |  |  |  |  | 32 | 0.8 | > 29 | 9.7
13 | Cc1c(Cn2c(C)nn3c(=O)cc(N4CCOC(C)C4)nc23)cccc1C(F)(F)F (single isomer, unassigned; enantiomer 1) [listing 2 of 2 here] |  |  |  |  | 6 |  |  |  |  |  |  |  |  | 
14 | CSc1nn2c(=O)cc(N3CCOCC3)nc2n1Cc1cccc(Cl)c1Cl | 1.6 | 0.0016 | 0.5 | 0.031 | 19 | 0.013 |  | 0.24 |  |  |  |  |  | 
15 | Cc1c(Cn2c(C3CC3)nn3c(=O)cc(N4CCOCC4)nc23)cccc1C(F)(F)F | 2.5 | 0.0013 | 1.6 | 0.04 | 6 | 0.0041 |  | 0.04 |  |  |  |  |  | 
16 | Cc1nn2c(=O)cc(N3CCOCC3)nc2n1Cc1cccc(Cl)c1Cl | 0.63 | 0.0013 | 0.5 | 0.05 | 6 | 0.034 |  | 0.17 |  |  |  |  |  | 
17 | Cc1c(Cn2c(C)nn3c(=O)cc(N4CCOC(C)C4)nc23)cccc1C(F)(F)F (racemic) [listing 1 of 2 here] |  |  |  |  | 6 |  |  |  |  |  |  |  |  | 
18 | Cc1c(Cn2c(C)nn3c(=O)cc(N4CCOC(C)C4)nc23)cccc1C(F)(F)F (single isomer, unassigned; enantiomer 2) [listing 1 of 2 here] |  |  |  |  | > 10 |  |  |  |  |  |  |  |  | 
19 | Cc1c(Cn2c(C)nn3c(=O)cc(N4CCOC(C)C4)nc23)cccc1C(F)(F)F (racemic) [listing 2 of 2 here] | 0.4 | 0.0013 | 0.16 | 0.01 |  | 0.0027 |  |  |  | 0.055 |  |  |  | 
20 | Cc1c(Cn2c(C)nn3c(=O)cc(N4CCOC(C)C4)nc23)cccc1C(F)(F)F (single isomer, unassigned; enantiomer 2) [listing 2 of 2 here] | 0.32 | 0.0003 | 0.06 | 0.004 |  | 0.0005 |  |  |  | 0.013 | 6.3 | 0.16 | 2.5 | 2.2
